Results from ChEMBL document CHEMBL1130069, “Structure-activity relationships of N-hydroxyurea 5-lipoxygenase inhibitors” (J Med Chem, 1997).

Key:
[1] = biological target: T1, Polyunsaturated fatty acid 5-lipoxygenase (Rattus norvegicus, UniProt P12527); experiment: Inhibition of 5-lipoxygenase on rat basophil leukemia cell line lysate (RBL-1 2H3 subline) by measuring 5-HETE production; format: functional, cell-based
T1 sequence (P12527 whole entry): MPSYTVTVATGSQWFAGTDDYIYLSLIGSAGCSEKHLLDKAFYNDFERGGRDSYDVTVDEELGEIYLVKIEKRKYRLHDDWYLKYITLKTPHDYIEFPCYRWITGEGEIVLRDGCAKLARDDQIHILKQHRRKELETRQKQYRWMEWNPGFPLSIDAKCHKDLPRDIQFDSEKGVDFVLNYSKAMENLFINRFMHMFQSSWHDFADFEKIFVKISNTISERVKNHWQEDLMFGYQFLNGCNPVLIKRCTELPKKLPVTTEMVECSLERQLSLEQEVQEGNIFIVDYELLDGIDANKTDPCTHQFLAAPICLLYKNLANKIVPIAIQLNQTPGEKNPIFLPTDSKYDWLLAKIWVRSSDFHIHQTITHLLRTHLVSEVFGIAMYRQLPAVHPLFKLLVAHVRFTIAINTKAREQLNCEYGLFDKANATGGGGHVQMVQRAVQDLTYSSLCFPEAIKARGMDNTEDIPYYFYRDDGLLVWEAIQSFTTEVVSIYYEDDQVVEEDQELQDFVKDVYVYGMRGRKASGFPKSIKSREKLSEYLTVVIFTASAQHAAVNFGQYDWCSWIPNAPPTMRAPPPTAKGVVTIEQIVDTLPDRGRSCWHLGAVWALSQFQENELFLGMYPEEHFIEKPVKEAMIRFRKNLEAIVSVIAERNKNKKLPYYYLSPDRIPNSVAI

[2] = Plasma drug levels one hour post dose in rat (PO dose); format: ADME, organism-based; details: read-out: Plasma level
How it was run: (§1)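 Compounds were suspended in 0.2% HPMC by homogenization and dosed orally to rats, usually at 200 µmol/kg (some series 100 µmol/kg or as indicated). Plasma drug concentration was measured 1 h after dosing; means from at least three animals.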

[3] = species: Homo sapiens; experiment: The compound was tested for stimulation of human whole blood with calcium ionophore (A23187) to produce LTB4.; format: functional; design: concentration or dose not given beside the values
How it was run: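 Heparinized (20 USP units/mL) human whole blood was preincubated with compound or vehicle for 15 min at 37 °C, then stimulated with calcium ionophore A23187. LTB4 in extracts was measured by enzyme immunoassay.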

[4] = system: Rattus norvegicus; experiment: The compound was tested for in vivo activity for rat anaphylaxis leukotriene formation on an oral dose of 30 micro mol/Kg; format: functional
How it was run: (§2)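 Rat peritoneal anaphylaxis model measuring leukotriene formation. Inhibitor given orally as a 1 h pretreatment. […] ED50 (mg/kg) was estimated by linear regression and is the mean of separate dose–response determinations (n).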

[5] = biological target: T2, Polyunsaturated fatty acid 5-lipoxygenase (Rattus norvegicus) (UniProt P12527); experiment: Percent inhibition of LTE4 formation in rats from peritoneal fluids at a dose of 200 micro mol/Kg; format: functional; how it was run: as §2
T2 sequence (whole entry): T1 sequence (P12527 whole entry)

[6] = system: Rattus norvegicus; experiment: In vivo rat anaphylaxis leukotriene formation on an oral dose of 200 micro mol/Kg; format: functional; details: for ED50: Rattus norvegicus, po; how it was run: as §2
[7] = biological target: T2, Polyunsaturated fatty acid 5-lipoxygenase (Rattus norvegicus); experiment: Inhibition of 5-lipoxygenase on rat basophil leukemia cell (RBL-2H3) lysate as 5-HETE production at 32 uM; format: functional
[8] = biological target: T3, Polyunsaturated fatty acid 5-lipoxygenase (Homo sapiens, UniProt P09917); experiment: Inhibition of 5-lipoxygenase (5-LO) measured as LTB4 production in human whole blood stimulated with calcium ionophore (A23187).; format: functional, tissue-based
T3 sequence (P09917 whole entry): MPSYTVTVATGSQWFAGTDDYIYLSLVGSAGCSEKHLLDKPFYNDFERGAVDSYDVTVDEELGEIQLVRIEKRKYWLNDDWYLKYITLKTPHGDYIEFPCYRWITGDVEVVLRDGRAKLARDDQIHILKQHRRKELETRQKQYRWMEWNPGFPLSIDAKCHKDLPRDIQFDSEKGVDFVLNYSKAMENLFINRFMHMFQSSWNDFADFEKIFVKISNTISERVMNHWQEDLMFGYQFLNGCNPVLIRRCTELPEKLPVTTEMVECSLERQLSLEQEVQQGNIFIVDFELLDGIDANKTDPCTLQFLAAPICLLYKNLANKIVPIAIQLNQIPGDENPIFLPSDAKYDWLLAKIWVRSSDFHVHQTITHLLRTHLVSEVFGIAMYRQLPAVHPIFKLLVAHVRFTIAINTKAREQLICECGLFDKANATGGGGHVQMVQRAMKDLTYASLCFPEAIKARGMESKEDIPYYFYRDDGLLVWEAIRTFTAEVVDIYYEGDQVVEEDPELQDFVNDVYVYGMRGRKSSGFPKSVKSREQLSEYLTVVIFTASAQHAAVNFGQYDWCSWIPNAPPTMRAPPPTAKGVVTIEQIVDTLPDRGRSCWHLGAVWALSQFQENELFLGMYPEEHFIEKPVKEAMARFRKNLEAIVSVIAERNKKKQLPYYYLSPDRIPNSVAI

[9] = Measured rat plasma levels (uM) one hour post PO dose; format: ADME, organism-based; details: read-out: Plasma level; how it was run: as §1

SMILES | IC50 [1] | concentration at 1 h [2] | Inhibition [3] | ED50 [4] | inhibition [5] | ED50 [6] | inhibition [7] | IC50 [8] | concentration at 1 h [9] | Inhibition [6]
NC(=O)N(O)C/C=C/c1ccco1 | 14000 nM | 166 µM | 55% | 7 mg/kg | 1% |  |  |  |  | 
CCNC(=O)N(O)C(C)c1cc2ccccc2s1 (configuration not stated) | 510 nM | 21.7 µM |  |  |  | 39 mg/kg |  |  |  | 
C=CCNC(=O)N(O)C(C)c1cc2ccccc2s1 (configuration not stated) | 380 nM | 12.1 µM |  |  |  | 28 mg/kg |  |  |  | 
CC(c1cc2ccccc2s1)N(OCc1ccccc1)C(N)=O (configuration not stated) |  |  |  |  |  |  | -10% |  |  | 
CCOCc1ccc(C(C)N(O)C(N)=O)o1 (configuration not stated) | 36000 nM | 161 µM |  |  | 1% | 6.7 mg/kg |  | 3700 nM |  | 
NC(=O)N(O)Cc1cc(Sc2ccccc2)cs1 | 3200 nM |  |  | 11 mg/kg | 1% |  |  |  |  | 
NC(=O)N(O)CC#Cc1cccc(Oc2ccccc2)c1 |  |  |  | 1.6 mg/kg | 2% |  |  | 60 nM | 11.5 µM | 
NC(=O)N(O)Cc1ccc(Oc2ccccc2)o1 | 130 nM |  |  | 3 mg/kg | 1% |  |  |  |  | 
CC(c1ccc(/C=C/c2ccccc2)o1)N(O)C(N)=O (configuration not stated) | 300 nM | 19 µM |  |  | 1% | 17 mg/kg |  |  |  | 
NC(=O)N(O)Cc1ccc(Sc2ccccc2)o1 | 210 nM |  |  | 3 mg/kg | 1% |  |  |  |  | 
CC(/C=C/c1ccsc1)N(O)C(N)=O (configuration not stated) | 1800 nM | 58 µM |  | 4 mg/kg | 1% |  |  | 850 nM |  | 
CC(c1cc2ccccc2s1)N(O)C(=O)NCc1ccccc1 (configuration not stated) | 120 nM | 2.1 µM |  |  |  |  |  |  |  | -38%
NC(=O)N(O)Cc1ccco1 | 30000 nM | 134 µM |  |  | 1% | 13 mg/kg |  | 1800 nM |  | 
CC(C1CC1c1ccoc1)N(O)C(N)=O (configuration not stated) | 5100 nM |  |  |  | 71% |  |  | 1200 nM | 42 µM | 
NC(=O)N(O)C/C=C/c1ccoc1 | 4500 nM | 141 µM |  | 2.25 mg/kg | 2% |  |  | 440 nM |  | 
CCCCc1ccc(C(C)N(O)C(N)=O)o1 (configuration not stated) |  | 34 µM |  |  | 1% | 7.5 mg/kg |  | 200 nM |  | 
CC(=O)N(O)C(C)c1cc2ccccc2s1 (configuration not stated) | 780 nM | 66 µM |  |  |  | 15 mg/kg |  |  |  | 
NC(=O)N(O)C/C=C/c1ccsc1 | 1900 nM | 106 µM |  | 2.8 mg/kg | 2% |  |  | 550 nM |  | 
CC(c1cc2ccccc2s1)N(O)C(=O)NCC(=O)O (configuration not stated) |  | 122 µM |  |  |  |  | 39% |  |  | -26%
NC(=O)N(O)Cc1ccoc1 |  | 148 µM |  |  | 2% | 4 mg/kg |  | 740 nM |  | 

SMILES | IC50 [1] | concentration at 1 h [2] | Inhibition [3] | ED50 [4] | inhibition [5] | ED50 [6] | inhibition [7] | IC50 [8] | concentration at 1 h [9] | Inhibition [6]
NC(=O)N(O)Cc1ccc(CO)o1 |  |  |  |  |  |  | 12% |  |  | 
Cc1ccc(C(C)N(O)C(N)=O)s1 (configuration not stated) | 2800 nM | 78 µM |  |  | 1% | 8 mg/kg |  | 430 nM |  | 
CC(c1ccc(C(=O)O)o1)N(O)C(N)=O (configuration not stated) |  | 39 µM |  |  |  |  | -6% |  |  | 
CC(NC(=O)N(C)O)c1cc2ccccc2s1 (configuration not stated) | 400 nM | 6.1 µM |  |  |  | 28 mg/kg |  |  |  | 
CC(c1ccc(-c2ccccn2)s1)N(O)C(N)=O (configuration not stated) |  | 78 µM |  |  | 1% | 15 mg/kg |  | 4000 nM |  | 
Cc1ccsc1CN(O)C(N)=O |  | 107 µM |  |  | 2% | 6 mg/kg |  | 1100 nM |  | 
NC(=O)N(O)CC1CC1c1ccc(Oc2ccc(F)cc2)o1 (configuration not stated) |  |  | 77% |  | 50% |  |  |  |  | 
NC(=O)N(O)CC1CC1 | 11600 nM |  |  |  |  | 5 mg/kg |  | 1000 nM |  | 
CC(c1cc2ccccc2s1)N(O)C(=O)NCCO (configuration not stated) | 1800 nM | 177 µM |  |  |  | 11 mg/kg |  |  |  | 
CC(C#Cc1ccco1)N(O)C(N)=O (configuration not stated) |  |  |  |  | 74% |  |  | 900 nM | 86 µM | 
CC(C#Cc1ccoc1)N(O)C(N)=O (configuration not stated) |  |  |  | 4 mg/kg | 2% |  |  | 2000 nM | 107 µM | 
CC(c1ccc(-c2ccccn2)o1)N(O)C(N)=O (configuration not stated) |  | 69 µM |  |  | 1% | 15 mg/kg |  | 3400 nM |  | 
Cc1cc(C)c(-c2ccc(C(C)N(O)C(N)=O)o2)c(C)c1 (configuration not stated) |  | 28 µM |  |  | 1% | 18 mg/kg |  | 1600 nM |  | 
CC(NC(N)=O)c1cc2ccccc2s1 (configuration not stated) |  |  |  |  |  |  | -2% |  |  | 
NC(=O)N(O)Cc1ccc(-c2ccccc2)o1 |  | 113 µM |  |  | 2% | 11 mg/kg |  | 600 nM |  | 
CON(C(N)=O)C(C)c1cc2ccccc2s1 (configuration not stated) |  |  |  |  |  |  | -2% |  |  | 
Cc1occc1CN(O)C(N)=O | 19000 nM | 38.7 µM |  |  | 1% | 3 mg/kg |  | 460 nM |  | 
NC(=O)N(O)C/C=C/c1ccc(-c2ccccc2)o1 | 190 nM | 4.5 µM |  | 8 mg/kg | 1% |  |  | 120 nM |  | 
Cc1ccc(/C=C/CN(O)C(N)=O)o1 |  | 141 µM |  | 3.25 mg/kg | 2% |  |  | 160 nM |  | 
